Experimental data reported in ChEMBL document CHEMBL3352584, “Novel DNA gyrase inhibiting spiropyrimidinetriones with a benzisoxazole scaffold: SAR and in vivo characterization” (J Med Chem, 2014).
≈ marks a conversion by molar mass, not a printed value.

Experiments:
Staphylococcus aureus [1] = experiment: Antimicrobial activity against methicillin-sensitive Staphylococcus aureus ARC516 infected in immunosupressed mouse assessed as reduction in CFU at AUC of 120 ug.hr/mL compound administered as single ip dose starting 2 hrs after infection relative to untreated control; assay type: functional
Outline: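 Mice were made neutropenic with IP cyclophosphamide, 150 mg/kg at day −4 and 100 mg/kg at day −1. CD-1 thighs were then infected with mid-log S. aureus ARC516 (target 5 × 10⁵ CFU). Groups of five received IP compound in DMA:TEG:saline 40/40/20%, starting 2 h post-infection, alongside vehicle controls. At 24 h after treatment start, thigh homogenates were plated on tryptic soy agar (37 °C, overnight) for CFU/g.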

Rattus norvegicus [2] = experiment: fCmax in Wistar Hannover rat at 500 mg/kg, po dosed once daily for 14 days measured on day 14; assay type: ADME, organism-based; parameters: dose 500 mg/kg, route oral; details: in vivo, 336 h
Staphylococcus aureus [3] = experiment: Antimicrobial activity against methicillin-sensitive Staphylococcus aureus ARC516 infected in immunocompetant mouse assessed as reduction in CFU at AUC of 70 ug.hr/mL compound administered as single ip dose starting 2 hrs after infection relative to untreated control; assay type: functional
Outline: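 CD-1 mouse thighs were infected with mid-log S. aureus ARC516 at a target inoculum of 5 × 10⁵ CFU. Groups of five received IP compound in DMA:TEG:saline 40/40/20%, starting 2 h post-infection; a vehicle group served as control. Mice were killed 24 h after treatment start, and thigh homogenates were plated on tryptic soy agar (37 °C, overnight) for CFU/g. Free exposure was corrected for mouse plasma protein binding.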

Staphylococcus aureus [4] = experiment: Antimicrobial activity against methicillin-resistant and quinolone-resistant Staphylococcus aureus by broth microdilution method; assay type: functional
Outline: (§1)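 Broth microdilution following CLSI guidelines. Values under 12.5 μM are averages of three or more replicates.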

Escherichia coli [5] = experiment: Antimicrobial activity against Escherichia coli by broth microdilution method; assay type: functional; outline: as §1
Streptococcus pneumoniae [6] = experiment: Antimicrobial activity against wild-type Streptococcus pneumoniae 548 by broth microdilution method; assay type: functional; outline: as §1
[7] = Clearance in rat at 3 mg/kg, iv or at 10 mg/kg, po by LC-MS/MS method; assay type: ADME, organism-based; details: in vivo
Outline: (§2)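 Male mice (CD-1) or male Wistar Hannover rats, three per experiment, given a 15 min iv infusion at 3 mg/kg or oral dosing at 10 mg/kg. Vehicle was DMA:TEG:saline 40/40/20 for mice and meglumine/cyclodextrin for rats. Serial jugular blood was taken over 0–24 h, plasma analysed by LC-MS/MS, and a noncompartmental analysis used. Mean values are given.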

DNA gyrase = DNA gyrase (Escherichia coli, UniProt P0AES4+P0AES6); experiment: Inhibition of Escherichia coli DNA gyrase using fluorescence-tagged DNA by fluorescenct polarization assay; assay type: protein-complex assay
Outline: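 E. coli DNA gyrase supercoiling assay. The read-out was differential binding of a fluorescence-tagged DNA to relaxed versus supercoiled DNA, giving IC50.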

[8] = Cmax in Wistar Hannover rat at 250 mg/kg, po dosed once daily for 14 days measured on day 14; assay type: ADME, organism-based; parameters: dose 250 mg/kg, route oral; details: in vivo
Outline: (§3)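 Wistar Hannover rats, 2 males and 2 females per dose, dosed orally once daily for 14 days at 250, 500 or 750 mg/kg/day. Vehicle was 0.2 M meglumine/20% hydroxypropyl-β-cyclodextrin. Blood was sampled on day 14 and exposure measured in blood. Animals were killed after sampling without necropsy.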

[9] = AUC in Wistar Hannover rat at 750 mg/kg, po dosed once daily for 14 days measured on day 14; assay type: ADME, organism-based; parameters: dose 750 mg/kg, route oral; details: plasma; outline: as §3
Streptococcus pneumoniae [10] = experiment: Antimicrobial activity against Streptococcus pneumoniae by broth microdilution method; assay type: functional; outline: as §1
[11] = Fraction unbound in rat plasma at 10 uM after 16 hrs by LC-MS/MS analysis; assay type: ADME, cell-free
Outline: (§4)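 Compound at 10 μM in human, rat or mouse plasma, equilibrium dialysis against buffer at 37 °C for 16 h. Buffer and plasma concentrations measured by LC-MS/MS, and the free fraction taken from their ratio.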

[12] = Clearance in mouse at 3 mg/kg, iv or at 10 mg/kg, po by LC-MS/MS method; assay type: ADME, organism-based; details: in vivo; outline: as §2
[13] = Fraction unbound in human plasma at 10 uM after 16 hrs by LC-MS/MS analysis; assay type: ADME, cell-free; outline: as §4
Streptococcus pneumoniae [14] = experiment: Antimicrobial activity against Streptococcus pneumoniae 2485 harboring GyrA S81F mutant, GyrB D160E/T329A mutant and ParC S79F mutant by broth microdilution method; assay type: functional
[15] = Cmax in Wistar Hannover rat at 750 mg/kg, po dosed once daily for 14 days measured on day 14; assay type: ADME, organism-based; parameters: dose 750 mg/kg, route oral; details: in vivo; outline: as §3
Staphylococcus aureus [16] = experiment: Antimicrobial activity against methicillin-sensitive Staphylococcus aureus by broth microdilution method in presence of 50% human serum; assay type: functional
Outline: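 CLSI broth microdilution against methicillin-sensitive S. aureus, run with 50% human serum added to the medium to reflect plasma protein binding. Values under 12.5 μM are averages of three or more replicates.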

Staphylococcus aureus [17] = experiment: Antimicrobial activity against methicillin-sensitive Staphylococcus aureus ARC516 infected in immunosupressed mouse administered as single ip dose starting 2 hrs after infection; assay type: functional, organism-based
Staphylococcus aureus [18] = experiment: Antimicrobial activity against methicillin-sensitive Staphylococcus aureus by broth microdilution method; assay type: functional; outline: as §1
[19] = Bioavailability in rat at 3 mg/kg, iv or at 10 mg/kg, po by LC-MS/MS method; assay type: ADME, organism-based; details: in vivo; outline: as §2
Streptococcus pneumoniae [20] = experiment: Antimicrobial activity against Streptococcus pneumoniae 2800 harboring GyrB K143I/T172A mutant by broth microdilution method; assay type: functional
Staphylococcus aureus [21] = experiment: Antimicrobial activity against methicillin-sensitive Staphylococcus aureus ARC516 infected in mouse at 3 to 100 mg/kg/day, ip starting 2 hrs after infection; assay type: functional, organism-based
Outline: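 CD-1 mouse thighs infected with mid-log S. aureus ARC516 at a target inoculum of 5 × 10⁵ CFU. Groups of five received ip compound in DMA:TEG:saline 40/40/20, either q24h or q6h, from 2 h post-infection. Mice were killed 24 h after treatment start and thigh homogenates plated on tryptic soy agar (37 °C overnight) for CFU/g. Neutropenia was induced with ip cyclophosphamide, 150 mg/kg on day −4 and 100 mg/kg on day −1.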

Rattus norvegicus [22] = experiment: Toxicity in Wistar Hannover rat at 250 to 500 mg/kg, po administered once daily for 14 days; assay type: organism-based; parameters: dose 250-500 mg/kg, route oral; details: in vivo, 336 h
Outline: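 Repeat-dose oral study in Wistar Hannover rats, three males and three females per group, dosed once daily for 14 days at 0, 250, 500 or 750 mg/kg/day and necropsied on day 15. Endpoints were clinical signs, body weight, food intake, temperature, hematology, plasma chemistry, toxicokinetics, and gross and microscopic pathology.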

Staphylococcus aureus [23] = experiment: Antimicrobial activity against wild-type Staphylococcus aureus 516 by broth microdilution method; assay type: functional; outline: as §1
Escherichia coli [24] = experiment: Antimicrobial activity against tolC-deficient Escherichia coli by broth microdilution method; assay type: functional; outline: as §1
Staphylococcus aureus [25] = experiment: Antimicrobial activity against Staphylococcus aureus 2375 harboring GyrA S84L mutant, GyrB R144A mutant and ParC S80Y/E84G/V693M mutant and ParE N141S mutant by broth microdilution method; assay type: functional
Rattus norvegicus [26] = experiment: fAUC in Wistar Hannover rat at 500 mg/kg, po dosed once daily for 14 days measured on day 14; assay type: ADME, organism-based; parameters: dose 500 mg/kg, route oral; details: in vivo, 336 h
Staphylococcus aureus [27] = experiment: Inhibition of cell wall biosynthesis in methicillin-sensitive Staphylococcus aureus by [14C]-N-acetylglucosamine incorporation assay; assay type: functional, organism-based
[28] = Fraction unbound in mouse plasma at 10 uM after 16 hrs by LC-MS/MS analysis; assay type: ADME, cell-free; outline: as §4

SMILES: Cc1noc2c(F)c3c(cc12)CC1(C(=O)NC(=O)NC1=O)[C@H]1[C@H](C)O[C@H](C)CN31
- fold change (FC) (Staphylococcus aureus [1]): 3
- fCmax (Rattus norvegicus [2]): 70 µmol/L
- fold change (FC) (Staphylococcus aureus [3]): 3
- MIC (Staphylococcus aureus [4]): 2 µM (≈ 0.805 µg/mL)
- MIC (Escherichia coli [5]): 45 µM (≈ 18.1 µg/mL)
- MIC (Streptococcus pneumoniae [6]): 4 µg/mL (≈ 9.94 µM)
- clearance [7]: 32 mL/min/kg
- IC50 (DNA gyrase): 290 nM
- Cmax [8]: 290 µM
- AUC at 336 h [9]: 4600 µM·h
- MIC (Streptococcus pneumoniae [10]): 8.8 µM (≈ 3.54 µg/mL)
- fraction unbound at 16 h, 10 µM [11]: 0.16
- clearance [12]: 38 mL/min/kg
- fraction unbound at 16 h, 10 µM [13]: 0.094
- MIC (Streptococcus pneumoniae [14]): 2 µg/mL (≈ 4.97 µM)
- Cmax [15]: 487 µM
- MIC (Staphylococcus aureus [16]): 3.1 µM
- Activity (Staphylococcus aureus [17]): Dose-dependent effect
- MIC (Staphylococcus aureus [18]): 1 µM (≈ 0.402 µg/mL)
- bioavailability [19]: 71%
- MIC (Streptococcus pneumoniae [20]): 4 µg/mL (≈ 9.94 µM)
- Activity (Staphylococcus aureus [21]): Dose-dependent effect
- Activity (Rattus norvegicus [22]): Non-toxic
- MIC (Staphylococcus aureus [23]): 0.5 µg/mL (≈ 1.24 µM)
- MIC (Escherichia coli [24]): ≤ 0.2 µM
- MIC (Staphylococcus aureus [25]): 0.5 µg/mL (≈ 1.24 µM)
- fAUC (Rattus norvegicus [26]): 700 µM·h
- IC50 (Staphylococcus aureus [27]): 8 µg/mL (≈ 19.9 µM)
- fraction unbound at 16 h, 10 µM [28]: 0.19
